Test results from article PMC5065790 (Bioorganic & medicinal chemistry, 2016).

What was measured:
[1] = target: HIV-1 MA protein (Human immunodeficiency virus type 1 group M subtype B, UniProt P12493); assay: HIV-1 MA crosslinking, dimer/monomer immunoblot; format: biochemical; conditions: 30 µM MA, 50 µM compound
Procedure, shortened: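 Purified HIV-1 MA at 30 µM in 25 mM sodium phosphate (pH 7.8) plus 50 mM NaCl, incubated 2 h at 25°C with or without 50 µM test compound. Dimer and monomer bands were then measured, and percentage MA crosslinking was derived from them.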

[2] = test system: HIV-1 PrGag in immature virus particles; assay: Virus crosslink analysis, immature HIV-1 particles; format: biochemical; conditions: 1 mM compound, 1 h at 25°C
[3] = Peptide crosslinking analysis; format: biochemical; conditions: 0.1 mM peptide, 1 mM compound, 2 h 25°C, reducing SDS-PAGE
[4] = target: HIV-1 MA-RNA binding (Human immunodeficiency virus type 1 group M subtype B, UniProt P12493); assay: Fluorescence polarization; conditions: screen of 50,000 compounds
[5] = test system: HIV-1 virus particles; assay: Inactivation of GFP-transducing HIV-1; format: cell-based; conditions: 1 mM, virus treated 1 h at 37°C, HEK293T cells, 48 h
[6] = test system: HIV-1 virus particles; assay: Inactivation of luciferase-transducing HIV-1; format: cell-based; conditions: 1 mM, virus treated 1 h at 37°C, HEK293T cells, 48 h
[7] = test system: HIV-1; conditions: ref [21]–[3]; cited from earlier work
[8] = test system: leukotriene synthesis; conditions: read-out: IC50 concentrations; ref [8]–[9]; cited from earlier work
[9] = target: soluble guanylate cyclase; conditions: read-out: IC50 concentrations; ref [8]–[9]; cited from earlier work

Row | SMILES | MA dimer formation (in words) [1] | HIV-1 PrGag dimer band [2] | peptide dimer formation [3] | other results
1 | O=C1C(Cl)=C(Cl)C(=O)c2ccccc21 [Compound 537, 2,3-dichloronaphthoquinone] | efficiently formed dimers | showed the HIV-1 PrGag dimer band | yielded dimers | –
2 | O=C1C(Cl)=C(Cl)C(=O)c2ncccc21 [Compound 81047, 6,7-dichloro-5,8-quinolinedione] | efficiently formed dimers | – | – | inhibition of MA-RNA binding in library screen (in words) [4]: potently inhibited MA-RNA binding
3 | O=C1C=CC(=O)N1CCN1C(=O)C=CC1=O [BMOE, bis-maleimidoethane] | – | – | yielded dimers | –
4 | c1ccc(SSc2ccccn2)nc1 [Aldrithiol-2, 2,2'-dipyridyldisulfide] | – | – | – | virus infection levels (GFP-positive cells, in words) [5]: dramatically reduced virus infection levels; virus infectivity level after treatment (luciferase, in words) [6]: nearly mock-infection levels; concentrations that inactivate HIV-1 [7]: 300 to 1000 µM
5 | O=C1C(Nc2ccccc2)=CC(=O)c2ncccc21 [LY83583, 6-anilino-5,8-quinolinequinone] | – | – | – | IC50 [8]: 1000 to 2000 nM; IC50 [9]: 1000 to 2000 nM
6 | O=C1C=CC(=O)N1CCCCCCN1C(=O)C=CC1=O [BMH, 1,6-bis-maleimidohexane, reference compound] | – | a dimer band was observed | yielded dimers | –
7 | COC1=C(Cl)C(=O)c2ncccc2C1=O [Compound 81048, 7-chloro-6-methoxy-5,8-quinolinedione] | significant levels of dimer formation | – | – | –
8 | O=C1C=CC(=O)c2cnccc21 [Compound 76882, 5,8-isoquinolinedione] | efficiently formed dimers | – | – | –
9 | COC1=C(Br)C(=O)c2ncccc2C1=O [Compound 102729, 7-bromo-6-methoxy-5,8-quinolinedione] | significant levels of dimer formation | to lower extents | – | –
